One experiment deals with T1, HsDHFR (Homo sapiens, UniProt P00374).
T1 sequence (P00374 1-187): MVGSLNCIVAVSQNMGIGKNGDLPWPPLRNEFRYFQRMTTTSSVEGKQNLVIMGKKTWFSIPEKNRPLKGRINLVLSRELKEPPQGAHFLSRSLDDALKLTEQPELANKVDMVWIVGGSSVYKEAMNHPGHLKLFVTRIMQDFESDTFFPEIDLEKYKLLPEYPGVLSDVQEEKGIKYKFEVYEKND
In words: biochemical.

Experiment [1] concerns P. falciparum V1/S (QM PfDHFR). In words: In vitro antimalarial activity, 3H-hypoxanthine incorporation, V1S. Type of experiment: cell-based. The conditions noted are these: Plasmodium falciparum, read-out: IC50 PfV1S. The essentials:
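P. falciparum V1/S (quadruple-mutant PfDHFR, chloroquine-resistant) grown in human erythrocytes at 37 °C under 3% CO2. Medium was RPMI 1640 with 25 mM HEPES, 0.2% NaHCO3, 40 µg/mL gentamicin and 8% human serum. Activity was measured by ³H-hypoxanthine incorporation.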

In a further experiment the target is PfDHFR-WT (Plasmodium falciparum, UniProt P13922, N108S/R59C). Nature of the experiment: DHFR enzyme inhibition assay, wild type. Type of experiment: biochemical.
The subject of experiment [2] is P. falciparum TM4/8.2 (wild type PfDHFR). Nature of the experiment: In vitro antimalarial activity, 3H-hypoxanthine incorporation, TM4/8.2. Type of experiment: cell-based. The conditions noted are these: Plasmodium falciparum.
In another experiment the test system is KB cells. Nature of the experiment: Cytotoxicity, sulforhodamine B staining, KB. The conditions noted are these: Homo sapiens, read-out: IC50 KB. The class given is cell-based.
Another experiment addresses PfDHFR-QM (Plasmodium falciparum, UniProt P13922, I164L/N51I). Nature of the experiment: DHFR enzyme inhibition assay, quadruple mutant. Type of experiment: biochemical.
Where [3] appears, read: read-out: IC50 PfTM4/8.2, WT P. falciparum, drug sensitive strain.

Like-named read-outs stand apart in the source and are kept apart here.

With `Nc1nc(N)c(CNCCc2ccc(Cl)cc2Cl)c(C2CC2)n1` [7 m, 6‐Cyclopropyl‐5‐{[(2,4‐dichlorophenethyl)amino]methyl}pyrimidine‐2,4‐diamine], the results for the Ki on HsDHFR and at PfDHFR-WT were 0.131 ± 0.005 µM and 0.002 ± 3e-05 µM, respectively. In addition, the IC50 in experiment [1] was 6.3 ± 1.2 µM; in experiment [2] (setting [3]), 3.6 ± 0.2 µM; with KB cells it was 66 ± 2 µM.
Turning to `Nc1nc(N)c(CNCCc2ccccc2Cl)c(C2CC2)n1` [7 j, 6‐Cyclopropyl‐5‐{[(2‐chlorophenethyl)amino]methyl}pyrimidine‐2,4‐diamine], the Ki stood at 0.023 ± 0.0006 µM on PfDHFR-QM, 0.304 ± 0.016 µM on HsDHFR and 0.0093 ± 0.0005 µM on PfDHFR-WT. Further, the IC50 in experiment [1] is 17 ± 3 µM; in experiment [2] (setting [3]) it was 0.4 ± 0.01 µM; with KB cells, 83 ± 7 µM.
Regarding `COc1ccccc1CCNCc1c(N)nc(N)nc1C1CC1` [7 d, 6‐Cyclopropyl‐5‐{[(2‐methoxyphenethyl)amino]methyl}pyrimidine‐2,4‐diamine], the Ki on PfDHFR-QM came out at 0.031 ± 0.002 µM; on HsDHFR, 1.59 ± 0.029 µM; at PfDHFR-WT, 0.015 ± 0.001 µM. Besides, the IC50 is 35 ± 4 µM in experiment [1], 25 ± 1 µM in experiment [2] (setting [3]) and over 100 µM in the experiment on KB cells.
Consider `Nc1nc(N)c(CNCCc2ccc(F)cc2)c(C2CC2)n1` [7 i, 6‐Cyclopropyl‐5‐{[(4‐fluorophenethyl)amino]methyl}pyrimidine‐2,4‐diamine], for which the values for the Ki on PfDHFR-QM, on HsDHFR and at PfDHFR-WT were 0.035 ± 0.002 µM, 0.212 ± 0.012 µM and 0.0057 ± 0.0005 µM, respectively. Besides, the IC50 in experiment [1] is 48 ± 5 µM; in experiment [2] (setting [3]) it was 23 ± 3 µM; in the experiment on KB cells it was over 100 µM.
On to `Nc1nc(N)c(CNCCc2ccc(F)cc2)c(C2CCCCC2)n1` [7 t, 6‐Cyclohexyl‐5‐{[(4‐fluorophenethyl)amino]methyl}pyrimidine‐2,4‐diamine], for which the Ki was 0.136 ± 0.007 µM on PfDHFR-QM, over 250 µM at HsDHFR and 0.08 ± 0.009 µM at PfDHFR-WT. Moreover, the figures for the IC50 (in experiment [1]; in experiment [2] (read-out: IC50 PfTM4/8.2); in the experiment on KB cells) were 7 ± 2 µM, 2.2 ± 0.1 µM and 56 ± 5 µM, respectively.
Consider `COc1ccc(CCNCc2c(N)nc(N)nc2-c2ccccc2)cc1` [7 c, 6‐Phenyl‐5‐{[(4‐methoxyphenethyl)amino]methyl}pyrimidine‐2,4‐diamine], for which the Ki was 0.069 ± 0.005 µM on PfDHFR-QM, over 500 µM on HsDHFR and 0.086 ± 0.013 µM at PfDHFR-WT. Moreover, the IC50 is 34 ± 2 µM in experiment [1], 28 ± 5 µM in experiment [2] (read-out: IC50 PfTM4/8.2) and over 100 µM in the experiment on KB cells.
For `Nc1nc(N)c(CNCCc2ccc(Cl)cc2)c(C2CCCCC2)n1` [7 w, 6‐Cyclohexyl‐5‐{[(4‐chlorophenethyl)amino]methyl}pyrimidine‐2,4‐diamine], the Ki was 0.06 ± 0.001 µM on PfDHFR-QM and over 500 µM at HsDHFR. The IC50 was 4.5 ± 0.3 µM in experiment [1], 3.1 ± 0.2 µM in experiment [2] (read-out: IC50 PfTM4/8.2) and 23 ± 0.2 µM with KB cells.
In the case of `Nc1nc(N)c(CNCCc2ccccc2F)c(C2CC2)n1` [7 g, 6‐Cyclopropyl‐5‐{[(2‐fluorophenethyl)amino]methyl}pyrimidine‐2,4‐diamine], the Ki on PfDHFR-QM amounted to 0.031 ± 0.002 µM; on HsDHFR it was 0.205 ± 0.001 µM; at PfDHFR-WT, 0.0082 ± 0.0003 µM. Moreover, the IC50 was 25 ± 2 µM in experiment [1], 12 ± 5 µM in experiment [2] (setting [3]) and over 100 µM with KB cells.
For the compound `COc1ccccc1CCNCc1c(N)nc(N)nc1-c1ccccc1` [7 a, 6‐Phenyl‐5‐{[(2‐methoxyphenethyl)amino]methyl}pyrimidine‐2,4‐diamine], the Ki at PfDHFR-QM was 0.208 ± 0.003 µM; on HsDHFR it was over 500 µM; on PfDHFR-WT it was 0.243 ± 0.021 µM. In addition, the IC50 in experiment [1] is 54 ± 2 µM; in experiment [2] (read-out: IC50 PfTM4/8.2) it was 27 ± 3 µM; with KB cells, over 100 µM.
Turning to `Nc1nc(N)c(CNCCc2ccccc2Cl)c(C2CCCCC2)n1` [7 u, 6‐Cyclohexyl‐5‐{[(2‐chlorophenethyl)amino]methyl}pyrimidine‐2,4‐diamine], the Ki is 0.038 ± 0.001 µM at PfDHFR-QM, over 250 µM at HsDHFR and 0.022 ± 0.002 µM at PfDHFR-WT. In addition, the IC50 was found to be 16 ± 1 µM in experiment [1], 3.3 ± 0.3 µM in experiment [2] (read-out: IC50 PfTM4/8.2) and 22 ± 0.05 µM in the experiment on KB cells.
`CCc1nc(N)nc(N)c1-c1ccc(Cl)cc1` [PYR, pyrimethamine, reference compound]: the IC50 is over 100 µM in experiment [1], 0.05 ± 0.007 µM in experiment [2] (read-out: IC50 PfTM4/8.2), 0.053 µM in experiment [2] (setting [3]) and 60 ± 26 µM in the experiment on KB cells.
Consider `Nc1nc(N)c(CNCCc2cccc(Cl)c2)c(C2CC2)n1` [7 k, 6‐Cyclopropyl‐5‐{[(3‐chlorophenethyl)amino]methyl}pyrimidine‐2,4‐diamine], for which the figures for the Ki at PfDHFR-QM, on HsDHFR and at PfDHFR-WT were 0.02 ± 0.0009 µM, 0.345 ± 0.007 µM and 0.0025 ± 0.0001 µM, respectively. Besides, the results for the IC50 (in experiment [1]; in experiment [2] (setting [3]); in the experiment on KB cells) were 14 ± 4 µM, 4.2 ± 0.9 µM and 82 ± 13 µM, respectively.
Regarding `COc1ccccc1CCNCc1c(N)nc(N)nc1C1CCCCC1` [7 o, 6‐Cyclohexyl‐5‐{[(2‐methoxyphenethyl)amino]methyl}pyrimidine‐2,4‐diamine], the Ki is 0.126 ± 0.009 µM on PfDHFR-QM, over 500 µM on HsDHFR and 0.128 ± 0.009 µM on PfDHFR-WT. The IC50 in experiment [1] came to 9.4 ± 1.9 µM; in experiment [2] (read-out: IC50 PfTM4/8.2) it was 3.7 ± 0.3 µM; in the experiment on KB cells it was 22 ± 0.3 µM.
For the compound `COc1cccc(CCNCc2c(N)nc(N)nc2-c2ccccc2)c1` [7 b, 6‐Phenyl‐5‐{[(3‐methoxyphenethyl)amino]methyl}pyrimidine‐2,4‐diamine], the Ki at PfDHFR-QM is 0.074 ± 0.001 µM; at HsDHFR, over 500 µM; on PfDHFR-WT, 0.107 ± 0.003 µM. The IC50 in experiment [1] is 48 ± 1 µM; in experiment [2] (read-out: IC50 PfTM4/8.2) it was 27 ± 4 µM; in the experiment with KB cells, over 100 µM.
For `Nc1nc(N)c(CNCCc2cccc(F)c2)c(C2CC2)n1` [7 h, 6‐Cyclopropyl‐5‐{[(3‐fluorophenethyl)amino]methyl}pyrimidine‐2,4‐diamine], the Ki on PfDHFR-QM turned out to be 0.026 ± 0.002 µM; on HsDHFR, 0.458 ± 0.031 µM; at PfDHFR-WT, 0.01 ± 0.0003 µM. Moreover, the IC50 in experiment [1] is 20 ± 2 µM; in experiment [2] (setting [3]), 4.2 ± 0.3 µM; in the experiment on KB cells, over 100 µM.
On to `Nc1nc(N)c(CNCCc2ccc(Cl)cc2)c(C2CC2)n1` [7 l, 6‐Cyclopropyl‐5‐{[(4‐chlorophenethyl)amino]methyl}pyrimidine‐2,4‐diamine], for which the results for the Ki on PfDHFR-QM, on HsDHFR and on PfDHFR-WT were 0.027 ± 0.0001 µM, 0.142 ± 0.006 µM and 0.0025 ± 0.0002 µM, respectively. Also, the IC50 was found to be 18 ± 3 µM in experiment [1], 5 ± 0.6 µM in experiment [2] (setting [3]) and 70 ± 0.5 µM in the experiment on KB cells.
With `COc1ccc(CCNCc2c(N)nc(N)nc2C2CCCCC2)cc1` [7 q, 6‐Cyclohexyl‐5‐{[(4‐methoxyphenethyl)amino]methyl}pyrimidine‐2,4‐diamine], the Ki at PfDHFR-QM is 0.055 ± 0.002 µM; on HsDHFR, over 500 µM; at PfDHFR-WT, 0.032 ± 0.001 µM. Moreover, the values for the IC50 (in experiment [1]; in experiment [2] (read-out: IC50 PfTM4/8.2); in the experiment on KB cells) were 3.7 ± 0.2 µM, 1.8 ± 0.1 µM and 23 ± 0.2 µM, respectively.
Consider `Nc1nc(N)c(CNCCc2ccc(Cl)c(Cl)c2)c(C2CCCCC2)n1` [7 y, 6‐Cyclohexyl‐5‐{[(3,4‐dichlorophenethyl)amino]methyl}pyrimidine‐2,4‐diamine], for which the figures for the Ki at PfDHFR-QM, at HsDHFR and on PfDHFR-WT were 0.028 ± 0.003 µM, over 250 µM and 0.009 ± 0.0007 µM, respectively. In addition, the results for the IC50 (in experiment [1]; in experiment [2] (read-out: IC50 PfTM4/8.2); with KB cells) were 4 ± 0.3 µM, 3.5 ± 0.3 µM and 22 ± 0.1 µM, respectively.
Regarding `CC1(C)N=C(N)N=C(N)N1c1ccc(Cl)cc1` [CYC, cycloguanil, reference compound], affinity on PfDHFR-QM was put at a Ki of 0.42 ± 0.13 µM. Besides, the results for the IC50 (in experiment [1]; in experiment [2] (read-out: IC50 PfTM4/8.2); in the experiment on KB cells) were 92 ± 6 µM, 0.03 ± 0.005 µM and over 100 µM, respectively.
Regarding `COc1cccc(CCNCc2c(N)nc(N)nc2C2CCCCC2)c1` [7 p, 6‐Cyclohexyl‐5‐{[(3‐methoxyphenethyl)amino]methyl}pyrimidine‐2,4‐diamine], the Ki at PfDHFR-QM is 0.056 ± 0.002 µM; at HsDHFR, over 500 µM; on PfDHFR-WT, 0.031 ± 0.005 µM. In addition, the IC50 in experiment [1] turned out to be 4.1 ± 0.3 µM; in experiment [2] (read-out: IC50 PfTM4/8.2), 3.5 ± 0.2 µM; in the experiment on KB cells it was 23 ± 0.3 µM.
With `Nc1nc(N)c(CNCCc2ccc(Cl)c(Cl)c2)c(C2CC2)n1` [7 n, 6‐Cyclopropyl‐5‐{[(3,4‐dichlorophenethyl)amino]methyl}pyrimidine‐2,4‐diamine], the Ki at PfDHFR-QM turned out to be 0.013 ± 4e-05 µM; on HsDHFR, 0.202 ± 0.006 µM; at PfDHFR-WT, 0.0013 ± 6e-05 µM. For the same compound, the IC50 came to 4.4 ± 0.1 µM in experiment [1], 3.3 ± 0.1 µM in experiment [2] (setting [3]) and 23 ± 0.5 µM in the experiment on KB cells.
For `COc1cccc(CCNCc2c(N)nc(N)nc2C2CC2)c1` [7 e, 6‐Cyclopropyl‐5‐{[(3‐methoxyphenethyl)amino]methyl}pyrimidine‐2,4‐diamine], the Ki came to 0.026 ± 0.0005 µM on PfDHFR-QM, 1.04 ± 0.034 µM at HsDHFR and 0.0044 ± 0.0002 µM on PfDHFR-WT. In addition, the IC50 in experiment [1] is 13 ± 1 µM; in experiment [2] (setting [3]), 4.2 ± 0.2 µM; in the experiment with KB cells, 74 ± 4 µM.
On to `COc1ccc(CCNCc2c(N)nc(N)nc2C2CC2)cc1` [7 f, 6‐Cyclopropyl‐5‐{[(4‐methoxyphenethyl)amino]methyl}pyrimidine‐2,4‐diamine], for which the results for the Ki at PfDHFR-QM, on HsDHFR and on PfDHFR-WT were 0.029 ± 0.0006 µM, 0.647 ± 0.006 µM and 0.0035 ± 0.0004 µM, respectively. Moreover, the IC50 in experiment [1] amounted to 15 ± 3 µM; in experiment [2] (setting [3]), 3.5 ± 0.2 µM; in the experiment on KB cells it was 72 ± 1 µM.

For the origin of these results see PMC9827987 (Chemmedchem, 2022).
